The structures appear in SMILES notation. Active and inactive are the calls of the source.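 How the source made its calls, unless noted: active means inhibition above 20% together with a positive visual image hit; inconclusive means visual image hit but inhibition not above 20%; inactive means no visual image hit.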

Experiment [1] is described as follows: inhibitors of TNFa-induced NFkB p65 translocation, primary screen, imaging, HUVEC, MLSMR starter and 10KST1 sets (AID 438).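 Further: compound added about 3h40 before a 20 min TNFalpha stimulation.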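 On inhibition: signal is the nuclear over cytoplasmic p65 intensity ratio per well.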 Particulars: HUVEC TNFa-induced p65 nuclear translocation; cell count: measured here: nuclei count (cytotoxicity indicator), at 2.08 µM; inhibition: at 2 µM, stronger effect = higher value, 0% TNFa-plus-vehicle, 100% no-TNFa wells.
Experiment [2] is described as follows: inhibitors of mutant huntingtin aggregation, primary screen, imaging, exon1htt(103Q)mCFP cells, high-content imaging (AID 483;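 active means visual image review flags a hit and inhibition of aggregation exceeds 20%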;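 further: compound exposure lasted 3 days before fixation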;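 on nuclei count: percent of the per-plate median nuclei count of sample wells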). Particulars: exon1htt(103Q)mCFP cell line, aggregate imaging, at 2 µM; inhibition of aggregation: stronger effect = higher value; nuclei count: measured here: cell count, toxicity.
Experiment [3] can be described thus: inhibitors of E-selectin induction by TNFa, primary screen, imaging, HUVEC, immunofluorescence, MLSMR starter and 10KST1 sets (AID 487;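 active means visually confirmed hit in the image check and inhibition above 20%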;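 on inhibition: signal is fraction of cell area covered by stained E-selectin grains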;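 on nuclei count: 100% = median nuclei count of all wells on the same plate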). Particulars: HUVEC TNFalpha-induced E-selectin immunofluorescence imaging, at 2 µM; inhibition: stronger effect = higher value; nuclei count: measured here: cell number, toxicity.
In experiment [4] the target is Voltage-gated potassium channel subunit beta-2 (Rattus norvegicus) (UniProt P62483). In words: KvBeta enzyme negative modulators, primary screen, biochemical, NADPH fluorescence (AID 622;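 active means fluorescence slope higher than the sample average by over 3 SD, cut at about -0.22 in these data, passing the limit was not always enough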;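 further: slope of raw intensity against log time taken from 70 to 1610 s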). The following applies: recombinant KvBeta, 4-cyanobenzaldehyde reduction, at 10 µM, stronger effect = higher value.
The target is the same in experiment [5]. In words: KvBeta positive modulators, primary screen, biochemical, NADPH fluorescence (AID 623;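 active means NADPH fluorescence slope more negative than the mean of all samples by about 3 SD, 99.7% confidence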;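 further: fluorescence intensity change per second fitted from 20 to 320 s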). The following applies: Recombinant KvBeta, NADPH fluorescence decrease slope, 10 min; at 10 µM; stronger effect = lower value.
Experiment [6] deals with Alpha-2C adrenergic receptor (Homo sapiens) (UniProt P18825). Nature of the experiment: modulators of alpha2C/GIRK thallium flux, primary screen, cell-based, HEK293 alpha2C/GIRK1/2 (AID 624;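 active means fluorescence slope after compound addition differing from the mean of all screened samples at 99.7% confidence, in either direction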;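 further: slope of fluorescence ratio to pre-addition baseline per second over 15 to 24 s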). The following applies: thallium flux BTC fluorescence, at 10 µM, actives lie on both sides.
The nature of experiment [7]: inhibitors of larval lipid processing in zebrafish, primary screen, whole organism, PED6 fluorescence, gall bladder and intestine (AID 686;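 active means a full or partial loss of lipid-probe fluorescence in the fish gall bladder, intestine or both, judged by eye; inactive means no fluorescence loss, or compound toxic to the fish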;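 further: larvae 5 to 7 days old with five fish per well; signal comes from phospholipase A2 cleavage of quenched PED6 carried via bile; overnight exposure to compound and PED6 before scoring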). The following applies: Zebrafish larvae PED6 lipid processing, fluorescence scoring; screened at 20 µM (by protocol). A digest of the protocol: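 Also added: quenched phospholipase substrate PED6, 100 nM final, ingested by larvae; System: zebrafish larvae, 5-7 d; Quantity: 5 larvae per well; Compound: 20 µM single dose; Schedule: overnight compound and PED6 incubation; Read-out: visual per-well fluorescence inhibition score; Measured by: By-eye fluorescence microscopy; Medium: E3.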

Experiment [8] can be described thus: inhibitors of Sendai virus-induced IRF3 signaling, primary screen, TLR/RLR signaling modifier project, cell-based, Sendai virus stimulus, luciferase, 10K MLSCN set (AID 602276;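 active means inhibition at or above 50% at 10 µM; inactive means inhibition below 50%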;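 further: firefly luciferase from ISG56 promoter only with Renilla not read in this screen; 0% = Sendai virus plus DMSO and 100% = medium plus DMSO without virus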). The following applies: HEK293 RL24 IRF3 luciferase reporter, at 10 µM, stronger effect = higher value.
Experiment [9] can be described thus: inhibitors of poly I:C-induced TLR3 signaling, primary screen, cell-based, poly I:C stimulus, luciferase, 10K MLSCN set (AID 602277;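 active means inhibition of the reporter signal at or above 50%; inactive means inhibition below 50%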). The following applies: HEK293-TLR3 RL24 IRF3 luciferase reporter, at 10 µM, stronger effect = higher value.

Chain of Alpha-2C adrenergic receptor (Homo sapiens) (P18825 whole entry, looked up): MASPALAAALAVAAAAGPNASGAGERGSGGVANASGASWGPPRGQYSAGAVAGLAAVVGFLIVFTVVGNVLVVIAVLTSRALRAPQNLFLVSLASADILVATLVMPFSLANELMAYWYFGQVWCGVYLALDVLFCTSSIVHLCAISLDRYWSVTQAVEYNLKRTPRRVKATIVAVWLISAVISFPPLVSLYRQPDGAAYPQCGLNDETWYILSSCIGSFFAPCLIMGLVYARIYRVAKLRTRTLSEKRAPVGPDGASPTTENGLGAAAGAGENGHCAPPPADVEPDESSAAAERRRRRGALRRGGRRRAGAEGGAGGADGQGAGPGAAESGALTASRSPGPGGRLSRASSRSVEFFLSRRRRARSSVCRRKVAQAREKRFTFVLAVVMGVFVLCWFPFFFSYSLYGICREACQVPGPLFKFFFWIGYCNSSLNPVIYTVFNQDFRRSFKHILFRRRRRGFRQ
Chain of Voltage-gated potassium channel subunit beta-2 (Rattus norvegicus) (P62483 whole entry, looked up): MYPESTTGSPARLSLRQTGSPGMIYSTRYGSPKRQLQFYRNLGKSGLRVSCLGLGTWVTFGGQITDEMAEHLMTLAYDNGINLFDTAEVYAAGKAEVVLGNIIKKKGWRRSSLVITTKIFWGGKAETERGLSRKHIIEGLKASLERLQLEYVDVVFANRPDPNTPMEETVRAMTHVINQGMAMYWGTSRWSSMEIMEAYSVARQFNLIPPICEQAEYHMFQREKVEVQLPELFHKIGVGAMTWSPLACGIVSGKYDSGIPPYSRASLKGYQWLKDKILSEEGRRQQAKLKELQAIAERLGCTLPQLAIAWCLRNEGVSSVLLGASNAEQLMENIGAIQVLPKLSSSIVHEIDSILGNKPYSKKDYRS

For `O=C(O)CCC(=O)NC1CCCCC1NC(=O)CCC(=O)O` (stereo unspecified), the cell count in experiment [1] came out at 488. For the same molecule, the inhibition in experiment [1] is 4% (inactive); in experiment [3], -189% (inactive); in experiment [8], 5.12% (inactive); in [9], 3.98% (inactive). Moreover, the inhibition of aggregation in experiment [2] was -8.6% (inactive). For the same molecule, the values for the nuclei count in experiment [2] and in experiment [3] were 104% and 129%, respectively. Also, the fluorescence slope in [4] is -0.394 (inactive). The NADPH fluorescence slope in experiment [5] was -6.2e-05 (inactive). In addition, the slope in experiment [6] was 0.00623 (inactive). The molecule was called inactive in experiment [7].

For the molecule `CCOC(=O)c1ccccc1NC1CC(=O)N(c2ccccc2C)C1=O` (stereo unspecified), the cell count in experiment [1] is 242. In addition, the inhibition in [1] was 6.7% (inactive); in [3] it was 8.6% (inactive); in experiment [8], -4.41% (inactive); in experiment [9], -8.61% (inactive). Further, in [2], the inhibition of aggregation was 12.6% (inactive). Besides, the nuclei count in [2] amounted to 97.9%; in experiment [3], 94.8%. Further, in experiment [4], the fluorescence slope was -0.262 (inactive). Further, the NADPH fluorescence slope in experiment [5] was 9.8e-06 (inactive). For the same molecule, the slope in experiment [6] is 0.00569 (inactive). The molecule was called inactive in [7].

For `O=C(O)c1ccc(CSc2ncn[nH]2)cc1`, the cell count in [1] came out at 352. In addition, the inhibition is -2.9% (inactive) in experiment [1], -14.9% (inactive) in experiment [3], 6.95% (inactive) in experiment [8] and 1.16% (inactive) in [9]. Also, the inhibition of aggregation in [2] is -12.6% (inactive). Moreover, the nuclei count in experiment [2] came out at 108%; in [3] it was 114%. Further, the fluorescence slope in experiment [4] was -0.42 (inactive). Also, the NADPH fluorescence slope in [5] is -2.8e-05 (inactive). Moreover, in experiment [6], the slope was 0.00649 (inactive). The molecule was called inactive in experiment [7].

For `COc1cccc2c(=O)cc(C)n(CC(=O)Nc3ccc(C)c(C)c3)c12`, the cell count in [1] stood at 456. Further, the inhibition in experiment [1] is 9.4% (inactive); in [3], 46.9% (inactive); in experiment [8] it was 0.857% (inactive); in experiment [9], -0.697% (inactive). Further, the inhibition of aggregation in experiment [2] is -8.4% (inactive). For the same molecule, the figures for the nuclei count in experiment [2] and in experiment [3] were 50.1% and 85.2%, respectively. For the same molecule, the fluorescence slope in experiment [4] is -0.364 (inactive). The NADPH fluorescence slope in experiment [5] was -4.9e-05 (inactive). Moreover, the slope in [6] was 0.00483 (inactive). Besides, the outcome in experiment [7] was inactive.

As for `Cc1cccc(OCC(=O)Nc2ccc(N3CCCC3)cc2)c1C`, the cell count in experiment [1] was found to be 553. Moreover, the inhibition is -2.5% (inactive) in experiment [1], -53.5% (inactive) in experiment [3], 7.46% (inactive) in experiment [8] and 6.78% (inactive) in experiment [9]. Also, the inhibition of aggregation in experiment [2] is -18.4% (inactive). In addition, the nuclei count is 93.1% in experiment [2] and 83.5% in [3]. In addition, the fluorescence slope in experiment [4] was -0.37 (inactive). Also, the NADPH fluorescence slope in [5] is -6.9e-05 (inactive). In experiment [6], the slope was 0.005 (inactive). Moreover, the molecule was called inactive in [7].

For the molecule `N#CC1=C(N)N2C(=C(C#N)C13CCCCC3)SC1CCCCC12O` (stereo unspecified), in [1], the cell count came out at 322. Also, the inhibition in experiment [1] is 11.4% (inactive); in experiment [3], -4.6% (inactive); in experiment [8], 19% (inactive); in experiment [9] it was 24.3% (inactive). In addition, the inhibition of aggregation in experiment [2] is 3.6% (inactive). For the same molecule, the nuclei count came to 91.5% in experiment [2] and 116% in experiment [3]. The fluorescence slope in [4] was -0.405 (inactive). In experiment [5], the NADPH fluorescence slope was 1.2e-05 (inactive). In [6], the slope was 0.00499 (inactive). For the same molecule, the molecule was classed as inactive in [7].

For `CC(=O)NCCC(=O)Nc1ccc(C)c(F)c1`, in experiment [1], the cell count stood at 417. Moreover, the inhibition was -4.4% (inactive) in experiment [1], -55.7% (inactive) in experiment [3], -3.46% (inactive) in [8] and -7.08% (inactive) in [9]. The inhibition of aggregation in experiment [2] was -5.1% (inactive). In addition, the nuclei count in experiment [2] was found to be 109%; in [3], 110%. The fluorescence slope in [4] was -0.451 (inactive). Besides, in [5], the NADPH fluorescence slope was -1.3e-05 (inactive). Moreover, the slope in experiment [6] was 0.00617 (inactive). Further, the outcome in experiment [7] was inactive.

For the molecule `O=C(CSc1nnc(-c2ccco2)n1CC1CCCO1)N1CCCCC1` (stereo unspecified), the cell count in experiment [1] came to 375. The inhibition in [1] is 1.4% (inactive); in [3] it was -41% (inactive); in [8], 13.1% (inactive); in experiment [9], 11.6% (inactive). In addition, the inhibition of aggregation in [2] was 9.7% (inactive). In addition, the nuclei count came to 102% in experiment [2] and 107% in experiment [3]. In experiment [4], the fluorescence slope was -0.378 (inactive). The NADPH fluorescence slope in [5] is -6.2e-05 (inactive). In addition, in experiment [6], the slope is 0.00431 (inactive). Moreover, the molecule was called inactive in [7].

Consider `O=C(CCC(=O)OCC(=O)c1ccccc1)NC1CCCCC1`, for which the cell count in experiment [1] worked out at 449. Besides, the inhibition in experiment [1] is 1.2% (inactive); in experiment [3], 30.3% (inactive); in experiment [8], -0.183% (inactive); in experiment [9], 97.3% (active). Also, the inhibition of aggregation in experiment [2] was 1.6% (inactive). Moreover, the nuclei count in experiment [2] is 95%; in [3] it was 112%. In addition, the fluorescence slope in [4] is -0.356 (inactive). In experiment [5], the NADPH fluorescence slope is -6.3e-05 (inactive). For the same molecule, the slope in experiment [6] is 0.00794 (inactive). Further, the result in experiment [7] was inactive.

As to `O=C(CN(CC1CCCO1)S(=O)(=O)c1ccc(S(=O)(=O)NC2CC2)cc1)Nc1ccccc1` (stereo unspecified), the cell count in experiment [1] is 502. Also, the inhibition in [1] was -15.8% (inactive); in experiment [3], 12.1% (inactive); in [8], 7.42% (inactive); in experiment [9] it was 7.34% (inactive). The inhibition of aggregation in [2] is 17.8% (inactive). For the same molecule, the values for the nuclei count in [2] and in experiment [3] were 83.4% and 96.1%, respectively. The fluorescence slope in experiment [4] is -0.384 (inactive). In addition, the NADPH fluorescence slope in experiment [5] was -4.7e-05 (inactive). Also, the slope in experiment [6] is 0.00436 (inactive). In experiment [7], the result was inactive.

For the molecule `COc1ccccc1N1CCN(C(=O)C2CCN(S(=O)(=O)c3ccc(F)cc3)CC2)CC1`, the cell count in experiment [1] was 676. For the same molecule, the inhibition in experiment [1] was 11.9% (inactive); in experiment [3] it was -23.6% (inactive); in [8], -6.92% (inactive); in experiment [9], -9.69% (inactive). The inhibition of aggregation in experiment [2] is 6.6% (inactive). Besides, the nuclei count in [2] turned out to be 108%; in [3], 96.3%. In addition, the fluorescence slope in experiment [4] was -0.415 (inactive). For the same molecule, the NADPH fluorescence slope in experiment [5] was -2.3e-05 (inactive). In addition, the slope in [6] was 0.00451 (inactive). Moreover, in [7], the call was inactive.

For `CCOC(=O)CSc1nc2sc(C)c(C)c2c(=O)[nH]1`, in [1], the cell count is 419. The inhibition was 1.6% (inactive) in experiment [1], -75.6% (inactive) in experiment [3], 8.58% (inactive) in experiment [8] and 9.53% (inactive) in experiment [9]. Moreover, the inhibition of aggregation in [2] was -20% (inactive). Moreover, the nuclei count in experiment [2] amounted to 104%; in experiment [3] it was 102%. The fluorescence slope in experiment [4] is -0.38 (inactive). Besides, the NADPH fluorescence slope in experiment [5] is -5e-06 (inactive). Also, the slope in experiment [6] is 0.00685 (inactive). The result in [7] was inactive.

Turning to `CCC1CCCCN1CCCNC(=O)c1ccc(CS(=O)(=O)Cc2ccccc2F)o1` (stereo unspecified), in experiment [1], the cell count came to 618. Moreover, the inhibition in experiment [1] is -20.5% (inactive); in [3], -64.6% (inactive); in [8], 6.88% (inactive); in [9], 20.5% (inactive). Further, the inhibition of aggregation in experiment [2] was 7.5% (inactive). The values for the nuclei count in experiment [2] and in experiment [3] were 94.4% and 91%, respectively. Also, the fluorescence slope in experiment [4] was -0.416 (inactive). In addition, in [5], the NADPH fluorescence slope is -5.4e-05 (inactive). In addition, in experiment [6], the slope is 0.00482 (inactive). For the same molecule, in [7], the result was inactive.
